Test results: PMC5769151 (Journal of medicinal chemistry, 2015)

How the values were obtained:
MOR = MOR (Homo sapiens, UniProt P35372); format: cell-based
μ opioid receptor (MOR) = format: binding
NK1R [1] = target: T1, NK1R (Homo sapiens, UniProt P25103); test: hNK1/CHO cell membrane radioligand binding assay; settings: binding ratio human/rat NK1
Target sequence in this assay (P25103 whole entry): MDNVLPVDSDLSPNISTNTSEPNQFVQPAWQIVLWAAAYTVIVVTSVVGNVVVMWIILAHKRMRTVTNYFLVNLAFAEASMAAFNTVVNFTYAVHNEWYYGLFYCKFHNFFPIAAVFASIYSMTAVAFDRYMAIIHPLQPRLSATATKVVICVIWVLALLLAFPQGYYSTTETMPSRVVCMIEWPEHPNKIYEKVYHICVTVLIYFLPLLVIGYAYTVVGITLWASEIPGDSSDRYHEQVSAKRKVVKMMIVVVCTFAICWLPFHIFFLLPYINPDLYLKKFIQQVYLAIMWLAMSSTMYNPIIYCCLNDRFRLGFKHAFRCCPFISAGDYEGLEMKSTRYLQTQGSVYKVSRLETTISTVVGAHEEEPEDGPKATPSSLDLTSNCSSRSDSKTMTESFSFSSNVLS

GPI (MOR) = test: Guinea pig isolated ileum; format: cell-based; settings: IC50 μ / IC50 δ
How it was run: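 Male Hartley guinea pig ileum LMMP (0.1 Hz, 0.4 ms) and male ICR mouse vasa deferentia (0.5 g tension, Mg-free Krebs, 37 °C, O2/CO2 95:5; 0.1 Hz single pulses, 2.0 ms), electrically stimulated at supramaximal voltage.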

NK1R [2] = target: T1, NK1R; format: cell-based
Target sequence in this assay (P25103 whole entry, species assumed): as the sequence (P25103 whole entry) above

GPI/LMMP (NK1R) = GPI/LMMP (NK1R) (Cavia porcellus, UniProt P30547); test: GPI/LMMP functional assay at NK1R; format: cell-based, guinea pig; settings: at the concentration printed in the cell
GPI/LMMP (NK1R), sequence (P30547 whole entry): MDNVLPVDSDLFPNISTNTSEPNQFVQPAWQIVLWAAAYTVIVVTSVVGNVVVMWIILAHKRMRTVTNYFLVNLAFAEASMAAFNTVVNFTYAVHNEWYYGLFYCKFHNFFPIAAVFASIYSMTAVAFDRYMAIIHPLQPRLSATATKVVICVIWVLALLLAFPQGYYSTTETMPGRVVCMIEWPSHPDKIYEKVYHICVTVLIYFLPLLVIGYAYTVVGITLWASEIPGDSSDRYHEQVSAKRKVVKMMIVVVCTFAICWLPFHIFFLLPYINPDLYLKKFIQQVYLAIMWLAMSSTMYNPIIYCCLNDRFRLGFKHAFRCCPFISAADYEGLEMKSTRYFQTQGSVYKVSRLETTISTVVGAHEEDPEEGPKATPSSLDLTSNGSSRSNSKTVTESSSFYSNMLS

MOR, sequence (P35372 whole entry): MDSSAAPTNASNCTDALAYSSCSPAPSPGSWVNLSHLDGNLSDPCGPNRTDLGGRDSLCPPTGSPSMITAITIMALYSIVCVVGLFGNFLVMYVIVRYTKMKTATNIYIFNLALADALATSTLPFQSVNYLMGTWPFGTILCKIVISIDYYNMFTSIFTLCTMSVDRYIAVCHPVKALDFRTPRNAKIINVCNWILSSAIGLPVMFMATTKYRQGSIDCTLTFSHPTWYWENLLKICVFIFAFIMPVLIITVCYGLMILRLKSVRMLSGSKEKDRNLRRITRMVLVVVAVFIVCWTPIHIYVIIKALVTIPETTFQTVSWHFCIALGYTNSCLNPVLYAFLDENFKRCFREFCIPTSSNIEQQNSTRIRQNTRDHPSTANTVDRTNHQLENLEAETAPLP

SMILES: Cc1cc(O)cc(C)c1C[C@H](N)C(=O)N[C@H](C)C(=O)NCC(=O)N[C@@H](Cc1ccccc1)C(=O)N1CCC[C@H]1C(=O)N[C@@H](CC(C)C)C(=O)N[C@@H](Cc1c[nH]c2ccccc12)C(=O)NCc1cc(C(F)(F)F)cc(C(F)(F)F)c1 [ligand 4]
- MOR/DOR IC50 ratio (cAMP assay) (MOR): 6/1
- Ki^μ/Ki^δ (μ opioid receptor (MOR); binding ratio MOR/DOR): 3/1
- log[IC50±] (MOR) (μ opioid receptor (MOR); log IC50 from nonlinear regression, MOR binding): −8.63 ± 0.04
- Ki^hNK1/Ki^rNK1 (NK1R [1]): 1/19
- GPI/MVD IC50 ratio (GPI (MOR)): 26/1
- Kb (NK1R [2]): 0.011 ± 0.01 µM
- GPI/LMMP (NK1R) agonism (GPI/LMMP (NK1R)): none at 100 nM
